This note sets out measurements from ChEMBL document CHEMBL1128194, “A new series of pyridinone derivatives as potent non-nucleoside human immunodeficiency virus type 1 specific reverse transcriptase inhibitors” (J Med Chem, 1995).

In experiment [1] the test system is CEM-SS. The experiment in a line: Cytotoxicity against wild type HIV-1-IIIB strain infected CEMSS cells. Format: functional. The following applies: Homo sapiens. The essentials:
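Uninfected cells were incubated with compound for 5 days. Viability was read by MTT reduction to formazan at OD540. CC50 is the concentration that halves OD540, taken from a median-effect computer analysis.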

For experiment [2], the system named is CEM-SS. The experiment in a line: Specific index of IC50 and CC50 on HIV-1 IIIB wild type. Format: functional.
Experiment [3] relates to Human immunodeficiency virus 1. The experiment is described as follows: Inhibition of wild type HIV-1-IIIB strain replication in CEM-SS cells. As to conditions: Human immunodeficiency virus 1, CEM-SS. The class given is functional, organism-based. An outline of the steps: (§1)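 Cells were infected with 100 TCID50 for 30 min and washed twice to remove unbound virus. They were then cultured 5 days with a range of compound concentrations. Virus production was quantified as particle-associated RT activity in the supernatant. IC50 was derived from a computer-generated median-effect plot of dose–effect data.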

The target in experiment [4] is Human immunodeficiency virus type 1 reverse transcriptase (Human immunodeficiency virus 1, UniProt Q72547). The experiment is described as follows: Inhibition of HIV-1 reverse transcriptase (RT). An outline of the steps:
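Recombinant HIV-1 RT (20–50 nM) was expressed in yeast. Assays ran 10 min at 37 °C in 50 mM Tris-HCl pH 8.0 with 5 mM MgCl2, 4 mM DTT, 80 mM KCl and BSA. Template-primer was poly(C)-oligo(dG) (5:1, 0.48 A260/mL), with 2 μM dGTP plus [3H]dGTP. Product was precipitated with cold TCA/pyrophosphate, filtered and scintillation counted. Compounds were in DMSO, with matched DMSO controls.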

Experiment [5] relates to CEM-SS. The experiment is described as follows: The compound was tested for inhibition of nevirapine HIV-1 resistant strain. Format: functional, cell-based. As to conditions: Homo sapiens. The essentials: (§2)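 Cells infected with 100 TCID50 virus for 30 min. Unbound virus removed by two washes, then cells cultured 5 days with a range of compound concentrations. Virus production read as particle-associated RT activity in the culture supernatant. IC50 taken from a computer-generated median effect plot of the dose–effect data.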

Experiment [6] is described as follows: Specific index of IC50 and CC50 on HIV-1 Nevirapine resistant strain. The class given is functional.
The test system of experiment [7] is CEM-SS. The experiment is described as follows: The compound was tested for cytotoxicity against nevirapine HIV-1 resistant strain infected CEMSS cells. The class given is functional. As to conditions: Homo sapiens.
Experiment [8] relates to CEM-SS. The experiment is described as follows: The compound was tested for inhibition of Nevirapine resistant HIV-1 (N119) cells. The class given is functional, cell-based. As to conditions: Homo sapiens. An outline of the steps: as §2
The test system of experiment [9] is CEM-SS. The experiment is described as follows: The compound was tested for inhibition of wild type HIV-1-IIIB strain. The following applies: Homo sapiens. The class given is functional, cell-based. The essentials: as §1

With `Cc1cnc(O)c([N+](=O)[O-])c1Sc1ccccn1`, the CC50 in [1] came to 28.5 µM. The Specific index in experiment [2] was >1. Moreover, in experiment [3], the IC50 came to 18 µM.
For `Cc1cnc(O)c([N+](=O)[O-])c1Sc1nc2ccccc2o1`, the midpoint of cytotoxicity in experiment [1], the CC50, lay at 16 µM. Besides, the Specific index in experiment [2] is recorded as >2. Besides, the IC50 in experiment [3] came to 5.5 µM.
Turning to `Cc1cccc(Sc2c(C)cnc(O)c2[N+](=O)[O-])c1`, the CC50 in [1] was > 10 µM. Besides, in [4], the IC50 is > 10 µM.
On to `CCOC(=O)c1c(O)nc(C)c(CC)c1Sc1cc(C)cc(C)c1`, for which the CC50 in experiment [1] is > 10 µM. Moreover, the IC50 is 2.2 µM in experiment [5] and 0.003 µM in experiment [3]. For the same compound, the Specific index in experiment [2] is >3333; in [6] it was > 4.5.
In turn, `CCOC(=O)c1c(Sc2cc(C)cc(C)c2)c(CC)c(C)[nH]c1=O` yielded an IC50 in experiment [4] of 0.6 µM.
In the case of `CCC(=O)Nc1c(O)ncc(C)c1Sc1cc(C)cc(C)c1`, the CC50 in experiment [1] was > 100 µM. Besides, the Specific index in experiment [2] is recorded as >2. In addition, the IC50 in [3] is 41.4 µM; in experiment [4], > 4 µM.
Regarding `Cc1cnc(O)c([N+](=O)[O-])c1Sc1nc2ccccc2s1`, the CC50 in experiment [1] came to 13.5 µM. For the same compound, the IC50 in experiment [3] turned out to be 14.5 µM.
With `CCc1cnc(O)c([N+](=O)[O-])c1Sc1cc(C)cc(C)c1`, in [1], the CC50 is > 10 µM. The IC50 in experiment [5] was 6.7 µM; in experiment [3], ~0.09 µM. For the same compound, the Specific index in experiment [2] was >111; in experiment [6] it was > 1.
With `CCOC(=O)Nc1c(O)ncc(C)c1Sc1cc(C)cc(C)c1`, the 50% cytotoxic concentration (CC50) in experiment [1] is > 100 µM. Also, the Specific index in experiment [2] is recorded as >13. The midpoint of inhibition in experiment [3], the IC50, lay at 7.5 µM.
`Cc1cc(C)cc(Sc2c(C)cnc(O)c2NC(=O)Cc2ccccc2)c1`: the half-maximal cytotoxic concentration (CC50) in experiment [1] is > 10 µM. The IC50 in experiment [3] was > 10 µM.
Turning to `Cc1cc(C)cc(Sc2c(N)c(O)nc3ccccc23)c1`, the CC50 in [1] was > 9 µM; in experiment [7] it was 8.2 µM. Besides, the IC50 in [5] was 6.6 µM; in experiment [3], 0.25 µM. In addition, the Specific index in experiment [2] was >36; in experiment [6], > 1.5.
For the compound `CC(=O)Nc1c(O)ncc(C)c1Sc1cc(C)cc(C)c1`, the CC50 in [1] is > 100 µM. Also, the IC50 in [5] is > 100 µM; in [3], 0.067 µM; in experiment [4] it was > 4 µM. Further, the Specific index in [2] was >1492.
On to `Cc1cc(O)nc(Sc2c(C)cnc(O)c2[N+](=O)[O-])n1`, for which the CC50 in experiment [1] is > 100 µM. For the same compound, in experiment [3], the IC50 is > 100 µM.
Regarding `Cc1c(Sc2ccccc2)n(COCCO)c(=O)[nH]c1=O` [HEPT], the IC50 in experiment [4] was > 6 µM.
As to `Cc1cc(C)cc(Sc2c([N+](=O)[O-])c(O)nc3ccccc23)c1`, the CC50 in experiment [1] was > 100 µM. Also, the IC50 was > 10 µM in experiment [5] and 3.8 µM in experiment [3]. The Specific index in experiment [2] was >26.
For `Cc1cnc(O)c([N+](=O)[O-])c1Sc1ccccc1`, the CC50 in experiment [1] is > 10 µM. In addition, the half-inhibitory concentration (IC50) in experiment [3] is > 10 µM.
The compound `Cc1c(Sc2ccccc2)n(COCc2ccccc2)c(=O)[nH]c1=O` came in with an IC50 in [4] of 0.4 µM. That is a sub-micromolar value.
For `CCc1c(C)nc(O)c(NC(C)=O)c1Sc1cc(C)cc(C)c1`, the CC50 in experiment [1] was 80 µM; in [7] it was > 100 µM. Besides, the IC50 in experiment [5] was found to be 4.3 µM; in experiment [3] it was 0.05 µM. Further, the Specific index is 1600 in [2] and > 23 in experiment [6].
For the compound `Cc1cc(C)cc(Nc2c(C)cnc(O)c2[N+](=O)[O-])c1`, the CC50 in experiment [1] was > 100 µM. For the same compound, the Specific index in experiment [2] is given as >2. In experiment [3], this compound yielded an IC50 of 45 µM.
Regarding `Cc1cccc(Sc2c(C)c[nH]c(=O)c2N)c1`, the IC50 in experiment [4] was > 4 µM.
In experiment [1], `Cc1cc(C)nc(Sc2c(C)cnc(O)c2[N+](=O)[O-])n1` gave a 50% cytotoxic concentration (CC50) of 19.5 µM. In experiment [2], the Specific index was >1. The compound also showed an IC50 in experiment [3] of 17.5 µM.
For `Cc1cc(C)cc(Sc2c(C)cnc(O)c2NC=O)c1`, in that order: > 100 µM, >15 and 6.6 µM.
As for `CCc1cnc(O)c(N)c1Sc1cc(C)cc(C)c1`, the CC50 in [1] was > 10 µM. The IC50 in experiment [5] was 6.7 µM; in [3] it was 0.01 µM. The Specific index was >1000 in experiment [2] and > 1 in experiment [6].
With `CC(C)=CCN1Cc2cc(Cl)cc3[nH]c(=S)n(c23)C[C@@H]1C`, in experiment [1], the CC50 is > 10 µM. Moreover, the IC50 in experiment [3] is > 10 µM.
With `CCc1c(Sc2cc(C)cc(C)c2)cc(O)nc1C`, in experiment [1], the CC50 was > 10 µM. Moreover, in experiment [2], the Specific index was >20. The results for the IC50 in experiment [3] and in experiment [4] were 0.5 µM and 0.4 µM, respectively.
As for `Cc1cnc(O)c(N)c1Sc1nc2ccccc2o1`, in [1], the CC50 was 7.5 µM. The same compound gave an IC50 in [3] of 8 µM.
For the compound `Cc1cc(C)cc(Sc2c(C)cnc(O)c2[N+](=O)[O-])c1`, the CC50 in experiment [1] is > 10 µM. Moreover, the concentration for half-maximal inhibition (IC50) in experiment [8] is > 10 µM; in experiment [3], 0.12 µM; in experiment [4] it was > 10 µM. The Specific index in experiment [2] is given as >83.
Take `Cc1cnc(O)c([N+](=O)[O-])c1SC1=NCCS1`: the CC50 in experiment [1] turned out to be 21.5 µM. The Specific index in experiment [2] is reported as >1. For the same compound, in [3], the IC50 is 17 µM.
`Cc1cccc(Sc2c(C)cnc(O)c2N)c1`: the CC50 in experiment [1] and in experiment [7] was 78 µM each time. For the same compound, the IC50 in [5] stood at 41.5 µM; in experiment [3] it was 1.4 µM. In addition, the Specific index in [2] was >55; in experiment [6], > 1.
In [1], `Cc1cnc(O)c([N+](=O)[O-])c1Sc1nccn1C` displayed a CC50 of 68.5 µM. Besides, the Specific index in [2] is >1. This compound also yielded an IC50 in [3] of 56 µM.
For `Cc1cc(C)cc(Sc2c(C)cnc(O)c2N)c1`, the CC50 in experiment [1] is > 10 µM. The figures for the IC50 in experiment [5], in [3] and in experiment [4] were > 10 µM, 0.01 µM and 0.1 µM, respectively. Further, the Specific index in experiment [2] is >1000.
In experiment [4], `CCc1c(C)[nH]c(=O)c([N+](=O)[O-])c1Sc1cc(C)cc(C)c1` came in with an IC50 of 0.03 µM.
Regarding `Cc1cn([C@H]2C[C@H](N=[N+]=[N-])[C@@H](CO)O2)c(=O)[nH]c1=O` [ZIDOVUDINE], the CC50 in [1] was > 100 µM.
Turning to `CCc1c(C)nc(O)c(N)c1Sc1cc(C)cc(C)c1`, in experiment [1], the CC50 is > 10 µM. Moreover, the IC50 in experiment [5] amounted to 2.1 µM; in [3], 0.014 µM; in experiment [4], 0.015 µM. Further, the Specific index in experiment [2] was >714; in experiment [6], > 4.
On to `CCCCCCC(=O)Nc1c(O)ncc(C)c1Sc1cc(C)cc(C)c1`, for which the CC50 in [1] was > 10 µM. In experiment [9], the IC50 was > 10 µM.
With `CCc1c(C)nc(O)c([N+](=O)[O-])c1Sc1cc(C)cc(C)c1`, in [1], the CC50 is > 10 µM. For the same compound, the 50% inhibitory concentration (IC50) in experiment [5] was 0.26 µM; in experiment [3], ~0.006 µM. For the same compound, the values for the Specific index in [2] and in [6] were >1666 and > 38, respectively.
In experiment [1], `Cc1cnc(O)c([N+](=O)[O-])c1Sc1nc2ccccc2[nH]1` displayed a CC50 of 54.5 µM. For the same compound, the Specific index in experiment [2] is >1. In addition, 43.5 µM corresponded to half-maximal inhibition in [3] (IC50).

By CC50 is commonly meant the concentration that lowers cell viability or growth by half. One may read the IC50 as the point on the concentration scale where inhibition reaches its midpoint. Low values mean greater potency in that assay, high ones weaker potency in that assay.
